The term Km denotes the concentration of substrate that gives half-maximal velocity. Usually logP stands for the decadic logarithm of the partition coefficient of the neutral form, usually between octanol and water. A word on the Vmax: it is the rate approached at saturating substrate.

Results on 16 compounds are retold here after ChEMBL document CHEMBL1122933, “Drug glycosides: potential prodrugs for colon-specific drug delivery” (J Med Chem, 1985).

Data set [1] in a line: Km(app) value was determined in homogenates of pooled cecal contents in rats. Format: ADME. To be noted: rat, read-out: Km app. The method in brief: (§1)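 Cecal contents from four rats pooled, weighed wet, diluted in 0.01 M phosphate pH 7.0 and homogenized. Reactions were run in duplicate at 37 °C for 15 min across substrate ranges spanning apparent KM. For p-nitrophenyl glycosides: 56-1000 substrate, NaOH stop, A403. For steroid glycosides: 0.5-48 substrate, MeOH quench, HPLC. KM(app) and Vmax (per g wet weight) came from Eadie-Hofstee plots.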

The species named for data set [2] is Rattus norvegicus. Description: Total activity of the entire contents of PSI segment in rat intestine. It counts as functional. The method in brief:
(§2)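 Contents of each rat GI segment (stomach, proximal small intestine, distal small intestine, cecum) were pooled from four animals, weighed wet, diluted in cold 0.01 M phosphate buffer pH 7.0, and homogenized. Homogenate was incubated with 1.0 mM glycoside at 37 °C with shaking for up to 30 min. Aliquots were MeOH-quenched, centrifuged and analysed by HPLC for released aglycon.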

For data set [3], the species on record is Rattus norvegicus. Description: Total activity of the entire contents of cecum segment in rat intestine. It counts as functional. The method in brief: as §2
Data set [4] can be described thus: Partition coefficient (logP). It counts as physicochemical. To be noted: octanol/water.
The species named for data set [5] is Rattus norvegicus. Description: Specific activity of the stomach segment in rat intestine. It counts as functional. The method in brief: as §2
The species named for data set [6] is Rattus norvegicus. The data set is described as follows: Total activity of the entire contents of stomach segment in rat intestine. Format: functional. The method in brief: as §2
The species named for data set [7] is Rattus norvegicus. Description: Specific activity of the PSI segment in rat intestine. It counts as functional. Also on record: unit not given here. The method in brief: as §2
The species named for data set [8] is Rattus norvegicus. The data set is described as follows: Specific activity of the cecum segment in rat intestine. It counts as functional. The method in brief:
as §2

For data set [9], the species on record is Rattus norvegicus. The data set is described as follows: Total activity of the entire contents of DSI segment in rat intestine. It counts as functional. The method in brief: as §2
The species named for data set [10] is Rattus norvegicus. The data set is described as follows: Specific activity of the DSI segment in rat intestine. Format: functional. The method in brief:
as §2

For data set [11], the species on record is Rattus norvegicus. Description: Vmax value was determined in homogenates of pooled cecal contents in rats. Format: ADME. The method in brief: as §1

With `C[C@]12C=CC(=O)C=C1CC[C@@H]1[C@@H]2C(O)C[C@@]2(C)[C@H]1CC[C@]2(O)C(=O)CO[C@@H]1O[C@H](CO)[C@@H](O)[C@H](O)[C@H]1O` (some centres not stated), in data set [1], the Michaelis-Menten constant (Km) is 4.5 µM. Besides, the Total activity came out at 0.07 µM/min in the data set filed under Rattus norvegicus [2], 6.6 µM/min in the data set filed under Rattus norvegicus [3], 0.12 µM/min in the data set listed under Rattus norvegicus [6] and 1 µM/min in the data set listed under Rattus norvegicus [9]. This compound registered a lipophilicity (logP) in [4] of 0.27. Also, the Specific activity in the data set filed under Rattus norvegicus [5] is 6.8 nM/min; in the data set filed under Rattus norvegicus [7] it was 12.2; in the data set filed under Rattus norvegicus [8] it was 265 nM/min; in the data set listed under Rattus norvegicus [10], 56.8 nM/min. Also, the maximal velocity (Vmax) in the data set listed under Rattus norvegicus [11] turned out to be 2.6 µM/min/g.
Compound `C[C@]12C=CC(=O)C=C1CC[C@@H]1[C@@H]2[C@@H](O)C[C@@]2(C)[C@H]1CC[C@]2(O)C(=O)CO` [PREDNISOLONE] displayed a logP in data set [4] of 1.55.
As to `CC12CCC(=O)C=C1CCC1C3CC[C@](O)(C(=O)CO[C@H]4O[C@@H](CO)[C@@H](O)[C@H](O)[C@H]4O)C3(C)CC(O)[C@@]12F` (some centres not stated), the Michaelis constant (Km) in data set [1] stood at 4.4 µM. The Total activity in the data set filed under Rattus norvegicus [2] came to 0.08 µM/min; in the data set listed under Rattus norvegicus [3] it was 1.4 µM/min; in the data set filed under Rattus norvegicus [6], 0.14 µM/min; in the data set listed under Rattus norvegicus [9], 0.43 µM/min. Also, in [4], the lipophilicity (logP) was found to be 0.84. Further, the Specific activity in the data set listed under Rattus norvegicus [5] came to 7.7 nM/min; in the data set listed under Rattus norvegicus [7], 12.3; in the data set listed under Rattus norvegicus [8], 49 nM/min; in the data set filed under Rattus norvegicus [10], 33 nM/min. The Vmax in the data set listed under Rattus norvegicus [11] amounted to 2.4 µM/min/g.
For the compound `CC12CCC(=O)C=C1CCC1C3CC[C@](O)(C(=O)CO)C3(C)CC(O)[C@@]12F` (some centres not stated), in [4], the logP is 1.73.
As for `CC12CCC(=O)C=C1CCC1C2C(O)CC2(C)C1CC[C@]2(O)C(=O)CO[C@@H]1O[C@H](CO)[C@@H](O)[C@H](O)[C@H]1O` (some centres not stated), the Km in data set [1] stood at 5.7 µM. In addition, the Total activity in the data set listed under Rattus norvegicus [2] was found to be 0.1 µM/min; in the data set filed under Rattus norvegicus [3], 0.76 µM/min; in the data set filed under Rattus norvegicus [6] it was 0.09 µM/min; in the data set listed under Rattus norvegicus [9], 0.7 µM/min. The compound also displayed a log partition coefficient (logP) in data set [4] of 0.44. The Specific activity was 5.5 nM/min in the data set listed under Rattus norvegicus [5], 15.9 in the data set listed under Rattus norvegicus [7], 30.5 nM/min in the data set listed under Rattus norvegicus [8] and 39.2 nM/min in the data set filed under Rattus norvegicus [10]. Also, in the data set listed under Rattus norvegicus [11], the maximum rate (Vmax) is 2.6 µM/min/g.
Take `CC1CC2C3CCC4=CC(=O)C=CC4(C)[C@@]3(F)C(O)CC2(C)[C@@]1(O)C(=O)CO[C@@H]1O[C@@H](CO)[C@@H](O)[C@H](O)[C@H]1O` (some centres not stated): the Km in [1] was found to be 13.3 µM. For the same compound, the Total activity in the data set filed under Rattus norvegicus [2] is 0.004 µM/min; in the data set filed under Rattus norvegicus [3], 6.5 µM/min; in the data set filed under Rattus norvegicus [6], 0.004 µM/min; in the data set listed under Rattus norvegicus [9], 0.41 µM/min. Also, the Specific activity in the data set filed under Rattus norvegicus [5] is 2 nM/min; in the data set filed under Rattus norvegicus [8] it was 322 nM/min; in the data set listed under Rattus norvegicus [10], 29.3 nM/min. Also, the Vmax in the data set filed under Rattus norvegicus [11] worked out at 3.9 µM/min/g.
Take `CC12CCC(=O)C=C1CCC1C3CC[C@](O)(C(=O)CO[C@H]4O[C@H](CO)[C@@H](O)[C@H](O)[C@H]4O)C3(C)CC(O)[C@@]12F` (some centres not stated): the Michaelis constant (Km) in data set [1] worked out at 2.5 µM. Besides, the Total activity is 0.01 µM/min in the data set filed under Rattus norvegicus [2], 12.9 µM/min in the data set filed under Rattus norvegicus [3], 0.01 µM/min in the data set filed under Rattus norvegicus [6] and 0.8 µM/min in the data set filed under Rattus norvegicus [9]. In addition, in data set [4], the lipophilicity (logP) stood at 0.25. Besides, the Specific activity stood at 7 nM/min in the data set filed under Rattus norvegicus [5], 12.5 in the data set filed under Rattus norvegicus [7], 642 nM/min in the data set filed under Rattus norvegicus [8] and 56.7 nM/min in the data set listed under Rattus norvegicus [10]. Moreover, the Vmax in the data set filed under Rattus norvegicus [11] turned out to be 2.2 µM/min/g.
Turning to `O=[N+]([O-])c1ccc(O[C@@H]2O[C@H](CO)[C@@H](O)[C@H](O)[C@H]2O)cc1`, the Michaelis-Menten constant (Km) in [1] is 360 µM. The Total activity came to 0.15 µM/min in the data set filed under Rattus norvegicus [2], 9.1 µM/min in the data set listed under Rattus norvegicus [3], 0.08 µM/min in the data set listed under Rattus norvegicus [6] and 0.65 µM/min in the data set filed under Rattus norvegicus [9]. In addition, the Specific activity was found to be 72.2 nM/min in the data set listed under Rattus norvegicus [5], 454 nM/min in the data set filed under Rattus norvegicus [8] and 86.6 nM/min in the data set listed under Rattus norvegicus [10]. For the same compound, in the data set filed under Rattus norvegicus [11], the Vmax came out at 697 µM/min/g.
For `O=[N+]([O-])c1ccc(O[C@@H]2O[C@H](CO)[C@@H](O[C@@H]3O[C@H](CO)[C@@H](O)[C@H](O)[C@H]3O)[C@H](O)[C@H]2O)cc1`, the Total activity came out at 0.05 µM/min in the data set listed under Rattus norvegicus [2], 2.6 µM/min in the data set filed under Rattus norvegicus [3], 0.35 µM/min in the data set listed under Rattus norvegicus [6] and 0.25 µM/min in the data set listed under Rattus norvegicus [9]. The Specific activity in the data set listed under Rattus norvegicus [5] was 34.2 nM/min; in the data set listed under Rattus norvegicus [8], 96.5 nM/min; in the data set listed under Rattus norvegicus [10], 26 nM/min.
Take `CC1CC2C3CCC4=CC(=O)C=CC4(C)[C@@]3(F)C(O)CC2(C)[C@@]1(O)C(=O)CO[C@@H]1O[C@H](CO)[C@@H](O)[C@H](O)[C@H]1O` (some centres not stated): the Km in data set [1] was 16.7 µM. Moreover, the Total activity came out at 0.07 µM/min in the data set listed under Rattus norvegicus [2], 3.5 µM/min in the data set listed under Rattus norvegicus [3], 0.12 µM/min in the data set listed under Rattus norvegicus [6] and 0.34 µM/min in the data set filed under Rattus norvegicus [9]. Besides, the Specific activity in the data set filed under Rattus norvegicus [5] came to 6.8 nM/min; in the data set listed under Rattus norvegicus [8], 141 nM/min; in the data set filed under Rattus norvegicus [10], 19.3 nM/min. Besides, the maximum rate (Vmax) in the data set listed under Rattus norvegicus [11] worked out at 10.2 µM/min/g.
Regarding `C[C@@H]1C[C@H]2[C@@H]3CCC4=CC(=O)C=C[C@]4(C)[C@@]3(F)[C@@H](O)C[C@]2(C)[C@@]1(O)C(=O)CO` [DEXAMETHASONE], in [4], the logP was 1.72.
`O=[N+]([O-])c1ccc(O[C@@H]2O[C@H](CO)[C@H](O)[C@H](O)[C@H]2O)cc1`: the Michaelis-Menten constant (Km) in data set [1] was found to be 166 µM. Further, the Total activity in the data set filed under Rattus norvegicus [2] is 0.2 µM/min; in the data set listed under Rattus norvegicus [3] it was 30.8 µM/min; in the data set listed under Rattus norvegicus [6] it was 0.7 µM/min; in the data set listed under Rattus norvegicus [9], 3.6 µM/min. For the same compound, the Specific activity in the data set filed under Rattus norvegicus [5] was determined as 57.8 nM/min; in the data set listed under Rattus norvegicus [8], 1620 nM/min; in the data set listed under Rattus norvegicus [10] it was 425 nM/min. Further, the Vmax in the data set listed under Rattus norvegicus [11] stood at 1233 µM/min/g.
In the case of `C[C@]12CCC(=O)C=C1CC[C@@H]1[C@@H]2[C@@H](O)C[C@@]2(C)[C@H]1CC[C@]2(O)C(=O)CO` [HYDROCORTISONE], in data set [4], the lipophilicity (logP) was 1.54.
Take `C[C@]12C=CC(=O)C=C1CC[C@@H]1[C@@H]2[C@@H](O)C[C@@]2(C)[C@H]1CC[C@]2(O)C(=O)CO[C@@H]1O[C@H](CO)[C@@H](O[C@@H]2O[C@H](CO)[C@@H](O)[C@H](O)[C@H]2O)[C@H](O)[C@H]1O`: the Total activity in the data set filed under Rattus norvegicus [2] amounted to 0.11 µM/min; in the data set listed under Rattus norvegicus [3], 2.2 µM/min; in the data set listed under Rattus norvegicus [6], 0.01 µM/min; in the data set listed under Rattus norvegicus [9], 0.64 µM/min. Moreover, the log partition coefficient (logP) in data set [4] was -0.56. For the same compound, the Specific activity in the data set filed under Rattus norvegicus [5] was 7.5 nM/min; in the data set listed under Rattus norvegicus [7], 26; in the data set filed under Rattus norvegicus [8] it was 109 nM/min; in the data set filed under Rattus norvegicus [10] it was 32.5 nM/min.
For `CC12CCC(=O)C=C1CCC1C2C(O)CC2(C)C1CC[C@]2(O)C(=O)CO[C@@H]1O[C@@H](CO)[C@@H](O)[C@H](O)[C@H]1O` (some centres not stated), the Michaelis-Menten constant (Km) in data set [1] worked out at 33.3 µM. Moreover, the Total activity in the data set listed under Rattus norvegicus [2] was found to be 0.02 µM/min; in the data set listed under Rattus norvegicus [3], 11.9 µM/min; in the data set filed under Rattus norvegicus [6] it was 0.02 µM/min; in the data set listed under Rattus norvegicus [9], 1.6 µM/min. Moreover, in [4], the logP is 0.15. The Specific activity in the data set listed under Rattus norvegicus [5] stood at 12.5 nM/min; in the data set filed under Rattus norvegicus [7] it was 42.5; in the data set listed under Rattus norvegicus [8], 592 nM/min; in the data set filed under Rattus norvegicus [10] it was 110 nM/min. For the same compound, in the data set listed under Rattus norvegicus [11], the Vmax worked out at 20.6 µM/min/g.
For the compound `C[C@]12C=CC(=O)C=C1CC[C@@H]1[C@@H]2C(O)C[C@@]2(C)[C@H]1CC[C@]2(O)C(=O)CO[C@@H]1O[C@@H](CO)[C@@H](O)[C@H](O)[C@H]1O` (some centres not stated), in [1], the Km is 20 µM. The Total activity in the data set listed under Rattus norvegicus [2] came out at 0.23 µM/min; in the data set filed under Rattus norvegicus [3], 13 µM/min; in the data set listed under Rattus norvegicus [6], 0.19 µM/min; in the data set filed under Rattus norvegicus [9] it was 1.72 µM/min. The compound further gave a log partition coefficient (logP) in [4] of 0.11. The Specific activity in the data set filed under Rattus norvegicus [5] turned out to be 12.1 nM/min; in the data set listed under Rattus norvegicus [7] it was 49.3; in the data set filed under Rattus norvegicus [8] it was 665 nM/min; in the data set listed under Rattus norvegicus [10], 122 nM/min. The maximal velocity (Vmax) in the data set filed under Rattus norvegicus [11] is 10.3 µM/min/g.
